Reference: ChEMBL document CHEMBL1122325, “2-[(Phenylthio)methyl]pyridine derivatives: new antiinflammatory agents” (1983)
Activity calls are given as the source filed them. The rule behind the calls is not given here.

Legend:
Rattus norvegicus [1] = test: Inhibition of dermal RPAR in rats following p.o. administration; Not significant.; type: functional
Method in brief: (§1)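 Male Sprague-Dawley rats (140-160 g, n=6/group), fasted 18 h, given iv BSA 0.15% w/v with 0.4% Evans Blue in saline, then test agent orally in 0.2% methylcellulose about 1 h later (three dose levels, vehicle controls). Anti-BSA rabbit γ-globulin injected intradermally 30 min post-dose; lesions excised at 4 h, dye-outlined diameters measured, percent inhibition of lesion area versus control; 40% inhibition dose by least-squares regression.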

Rattus norvegicus [2] = species on record: Rattus norvegicus; test: Reduction in leukocyte numbers in rat pleural RPAR exudate.; type: functional
Method in brief: (§2)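 Fasted male Sprague-Dawley rats (160-200 g, 8-10/group) received BSA 3 mg/kg iv, then 1 h later intrapleural rabbit anti-BSA γ-globulin (0.2 mL); oral compound (four doses, 0.2% methylcellulose) or vehicle 30 min before. At 4 h, exudate volume and white cell count by phenol red dye dilution; percent inhibition versus control mean; ED50 by least-squares regression.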

Rattus norvegicus [3] = species on record: Rattus norvegicus; test: Reduction in exudate volume in rat pleural RPAR test.; type: functional; method in brief: as §2
Rattus norvegicus [4] = test: Inhibition of dermal RPAR in rats following p.o. administration.; type: functional; method in brief: as §1
Rattus norvegicus [5] = species on record: Rattus norvegicus; test: animal or person; type: functional; conditions: po
Rattus norvegicus [6] = test: Percent inhibition of rat dermal RPAR following 350 umol/kg p.o. administration.; type: functional; conditions: po; method in brief: as §1
Rattus norvegicus [7] = species on record: Rattus norvegicus; test: Reduction in exudate volume in rat pleural carrageenan test.; type: functional
Method in brief: (§3)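 Fasted male Sprague-Dawley rats (160-200 g, 8-10/group) dosed orally at four levels in 0.2% methylcellulose, or vehicle, 30 min before intrapleural carrageenin (125 μg in 0.2 mL saline); no iv BSA. Killed 4 h later; pleural exudate volume and white cells measured by phenol red dye dilution, inhibition calculated against vehicle controls.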

Rattus norvegicus [8] = species on record: Rattus norvegicus; test: Reduction in exudate volume in rat pleural RPAR test; Nonactive.; type: functional, organism-based; method in brief: as §2
Rattus norvegicus [9] = species on record: Rattus norvegicus; test: (§4) Reduction in leukocyte numbers in rat pleural RPAR exudate; Nonactive.; type: functional, organism-based; method in brief: as §2
Rattus norvegicus [10] = species on record: Rattus norvegicus; test: as §4; type: functional, organism-based; method in brief: as §2; remark: listed apart in the source
Rattus norvegicus [11] = species on record: Rattus norvegicus; test: Reduction in leukocyte numbers in rat pleural carrageenan test.; type: functional; method in brief: as §3

| Compound | ED40 (Rattus norvegicus [4]) [µM/kg] | inhibition in vivo at 350 µmol/kg (Rattus norvegicus [5]) [%] | further results |
| --- | --- | --- | --- |
| Cc1ccc(O)c(CSc2ccc(Br)cc2)n1 | – | – | ED40 (Rattus norvegicus [1]): inactive |
| Cl.c1ccc(SCc2ccccn2)cc1 | 101 | – | ED50 (Rattus norvegicus [2]): 252 µmol/kg; ED50 (Rattus norvegicus [3]): 172 µmol/kg |
| c1ccc(CSc2nc3ccccc3o2)nc1 | – | 26 | – |
| Brc1ccc(SCC2CCCCN2)cc1 (stereo unspecified) | 430 | – | – |
| Brc1ccc(CSc2ccccn2)cc1 | – | 36 | – |
| Clc1ccc(Cc2ccccn2)cc1 | – | 35 | – |
| CC(Sc1ccc(Br)cc1)c1ccccn1.Cl (stereo unspecified) | 212 | – | – |
| C[n+]1ccccc1CSc1ccc(Br)cc1 | – | 22 | – |
| Cc1cccc(CSc2ccc(Br)cc2)n1 | – | 28 | – |
| Cc1ccc(SCc2ccccn2)cc1 | – | – | ED40 (Rattus norvegicus [1]): inactive |
| Brc1ccccc1SCc1ccccn1.Cl | 282 | – | – |
| c1ccc(CSc2nc3ccccc3s2)nc1 | – | – | ED40 (Rattus norvegicus [1]): inactive |
| Brc1ccc(SCc2cccc(CSc3ccc(Br)cc3)n2)cc1 | – | – | ED40 (Rattus norvegicus [1]): inactive |
| Clc1ccc(OCc2ccccn2)cc1 | – | 39 | – |
| COc1cccnc1CSc1ccc(Br)cc1 | – | – | inhibition in vivo at 350 µmol/kg (Rattus norvegicus [6]): 26% |
| Cl.O=S(=O)(Cc1ccccn1)c1ccc(Br)cc1 | 192 | – | – |
| COc1ccc2c(c1)c(CC(=O)O)c(C)n2C(=O)c1ccc(Cl)cc1 [INDOMETHACIN] | – | – | ED50 (Rattus norvegicus [7]): 3 µmol/kg; ED50 (Rattus norvegicus [8]): inactive; ED50 (Rattus norvegicus [9]): inactive; ED40 (Rattus norvegicus [1]): inactive; ED50 (Rattus norvegicus [10]): inactive |
| COc1cccc(SCc2ccccn2)c1.Cl | 273 | – | – |
| Cl.[O-][n+]1ccccc1CSc1ccc(Br)cc1 | 148 | – | – |
| Cl.FC(F)(F)c1cccc(SCc2ccccn2)c1 | 307 | – | – |
| Oc1cccnc1CSc1ccc(Br)cc1 | – | – | ED40 (Rattus norvegicus [1]): inactive |
| COc1ccc(SCc2ccccn2)cc1.Cl | – | – | Inhibition (Rattus norvegicus [1]): 23% |
| Nc1ccc(SCc2ccccn2)cc1 | – | 25 | – |
| c1ccc(CSC2CCCCC2)nc1 | – | 21 | – |
| Brc1ccc(CSCc2ccccn2)cc1 | – | 31 | – |
| CC(C)(C)c1ccc(SCc2ccccn2)cc1 | – | 34 | – |
| Brc1ccc(SCc2ccncc2)cc1 | – | 26 | – |

| Compound | ED40 (Rattus norvegicus [4]) [µM/kg] | inhibition in vivo at 350 µmol/kg (Rattus norvegicus [5]) [%] | further results |
| --- | --- | --- | --- |
| Cl.Clc1ccccc1SCc1ccccn1 | 300 | – | – |
| Cl.Cl.c1ccc(CSc2ccncc2)nc1 | 149 | – | – |
| Brc1ccc(NCc2ccccn2)cc1 | – | – | ED40 (Rattus norvegicus [1]): inactive |
| Cl.Fc1ccc(SCc2ccccn2)cc1 | 159 | – | ED50 (Rattus norvegicus [2]): 129 µmol/kg; ED50 (Rattus norvegicus [3]): 137 µmol/kg |
| Brc1ccc(SCc2ccccn2)cc1.Cl | 151 | – | ED50 (Rattus norvegicus [7]): 142 µmol/kg; ED50 (Rattus norvegicus [2]): 73 µmol/kg; ED50 (Rattus norvegicus [3]): 82 µmol/kg; ED50 (Rattus norvegicus [11]): 215 µmol/kg |
| C[C@]12CCC(=O)C=C1CC[C@@H]1[C@@H]2[C@@H](O)C[C@@]2(C)[C@H]1CC[C@]2(O)C(=O)CO [HYDROCORTISONE] | 33 | – | ED50 (Rattus norvegicus [7]): 33 µmol/kg; ED50 (Rattus norvegicus [2]): 50 µmol/kg; ED50 (Rattus norvegicus [3]): 38 µmol/kg; ED50 (Rattus norvegicus [11]): 25 µmol/kg |
| Cc1cccnc1CSc1ccc(Br)cc1 | – | 25 | – |
| Clc1cccc(CSc2ccc(Br)cc2)n1 | – | – | ED40 (Rattus norvegicus [1]): inactive |
| c1ccc(CCc2ccccn2)cc1 | – | 36 | – |
| Cl.Clc1ccc(SCc2ccccn2)cc1Cl | 402 | – | – |
| Brc1ccc(Sc2ccccn2)cc1.Cl | 369 | – | – |
| Cc1cc(C(C)(C)C)ccc1SCc1ccccn1 | – | 30 | – |
| Clc1ccnc(CSc2ccc(Br)cc2)c1 | – | – | ED40 (Rattus norvegicus [1]): inactive |
| Brc1ccc(SCc2cc(-c3ccccc3)ccn2)cc1 | – | – | ED40 (Rattus norvegicus [1]): inactive |
| CN1CCCCC1CSc1ccc(Br)cc1.Cl (stereo unspecified) | 159 | – | – |
| Cc1ccc(CSc2ccc(Br)cc2)nc1 | – | – | ED40 (Rattus norvegicus [1]): inactive |
| Cl.c1ccc(CSc2ncccn2)nc1 | 283 | – | – |
| Cl.Clc1cccc(SCc2ccccn2)c1 | 223 | – | – |
| Oc1ccc(SCc2ccccn2)cc1 | – | – | ED40 (Rattus norvegicus [1]): inactive |
| Cl.[O-][S+](Cc1ccccn1)c1ccc(Br)cc1 (stereo unspecified) | 216 | – | – |
| Brc1ccc(SCCc2ccccn2)cc1 | – | – | ED40 (Rattus norvegicus [1]): inactive |
| Cl.O=[N+]([O-])c1ccc(SCc2ccccn2)cc1 | 233 | – | – |
| Cl.Oc1nc(SCc2ccccn2)nc2ccccc12 | 177 | – | – |
| Cl.Clc1ccc(SCc2ccccn2)cc1 | 186 | – | ED50 (Rattus norvegicus [2]): 162 µmol/kg; ED50 (Rattus norvegicus [3]): 154 µmol/kg |
| Brc1ccc(SCc2cccnc2)cc1 | – | 23 | – |
| CC(=O)Nc1ccc(SCc2ccccn2)cc1 | – | 30 | – |
